The values that follow come from ChEMBL document CHEMBL5154945, “Discovery and Optimization of Pyrrolopyrimidine Derivatives as Selective Disruptors of the Perinucleolar Compartment, a Marker of Tumor Progression toward Metastasis” (J Med Chem, 2022).

Data set [1] relates to PC-3M. Nature of the data set: Anticancer activity in human PC-3M cells expressing PTB/GFP fusion protein assessed as perinucleolar compartment disassembly and measured after 24 hrs by Hoechst 33342 staining based microscopic method. Type of data set: functional, cell-based. In a few lines: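 Imaged by high-content microscopy. Nuclei with PNC spots ≥3 and >0 scored positive. PNC prevalence % = PNC-positive nuclei/total nuclei ×100, normalized to DMSO (0% activity) and 0% PNC (−100%). IC50 from concentration-response.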

The nature of data set [2]: Permeability of the compound at pH 7.4 incubated for 30 mins by UV plate reader based PAMPA assay. Particulars: for permeability: pampa, pH 7.4, 0.5 h. On the technique in general: In PAMPA a lipid-coated filter parts donor from acceptor wells.
A short description of data set [3]: Microsomal stability in CD1 mouse liver microsomes assessed as half life measured upto 60 mins in presence of NADPH by LC-MS analysis. The note with it: mouse, microsomes, 1 h. (In general: Liver microsomes are a subcellular fraction often used to study metabolism.)

Consider `CN(C)CCCn1cnc2c(c(-c3ccccc3)c(-c3ccccc3)n2CCc2ccccc2)c1=N`, for which, in data set [1] (read-out: IC50), the IC50 amounted to 12.6 µM. Besides, the permeability in data set [2] is 294.4 10^-6 cm/s. For the same molecule, in data set [3], the t1/2 is 77.9 min.

For the molecule `N=c1c2c(-c3ccc4c(c3)OCO4)c(-c3ccc4c(c3)OCO4)n(Cc3ccccc3)c2ncn1C1CCOCC1`, the IC50 in data set [1] (read-out: IC50) is above 20 µM.

Take `N=c1c2c(-c3ccccc3)c(-c3ccccc3)n(CCc3ccccc3)c2ncn1CC1CCCO1` (stereo unspecified): in data set [1] (read-out: pIC50 (converted)), the IC50 was 7.94 µM. Moreover, the permeability in data set [2] is > 1000 10^-6 cm/s. In addition, the t1/2 in data set [3] is 8.4 min.

As for `CN(C)CCn1cnc2c(c(-c3ccccc3)c(-c3ccccc3)n2Cc2ccccc2)c1=N`, the IC50 in data set [1] (read-out: pIC50 (converted)) was 2.95 µM. Further, the permeability in data set [2] is reported as 1358 10^-6 cm/s. The t1/2 in data set [3] is 14.3 min.

In the case of `N=c1c2c(-c3ccccc3)c(-c3ccccc3)n(CCc3ccccc3)c2ncn1CC1CCOC1` (stereo unspecified), the IC50 in data set [1] (read-out: pIC50 (converted)) was 10.7 µM. Also, the permeability in data set [2] is > 1000 10^-6 cm/s. In data set [3], the t1/2 is 6.9 min.

As for `CO[C@H]1CC[C@H](n2cnc3c(c(-c4ccccc4)c(-c4ccccc4)n3Cc3ccccc3)c2=N)CC1`, the IC50 in data set [1] (read-out: pIC50 (converted)) was 0.251 µM.

Take `N=c1c2c(-c3ccccc3)c(-c3ccccc3)n(CC3CCCCC3)c2ncn1C1CCOCC1`: the IC50 in data set [1] (read-out: pIC50 (converted)) was 2 µM.

`N=c1c2c(-c3ccccc3)c(-c3ccccc3)n(CC3CCCCC3)c2ncn1CCCO`: the IC50 in data set [1] (read-out: pIC50 (converted)) is 26.9 µM. Moreover, the permeability in data set [2] was > 1000 10^-6 cm/s.

As for `COc1ccc(-c2c(-c3ccc(OC)cc3)n(Cc3ccccc3)c3ncn([C@H]4CC[C@H](O)CC4)c(=N)c23)cc1`, in data set [1] (read-out: IC50), the IC50 is above 20 µM. Besides, the permeability in data set [2] is 196 10^-6 cm/s.

On to `N=c1c2c3c(n(CCc4ccccc4)c2ncn1C1CCOCC1)CCCC3`, for which the IC50 in data set [1] (read-out: IC50) is above 20 µM.

With `N=c1c2c(-c3ccccc3)c(-c3ccccc3)n(Cc3ccc(S(N)(=O)=O)cc3)c2ncn1CCCO`, in data set [2], the permeability was < 1 10^-6 cm/s. Further, in data set [3], the t1/2 was 26.7 min.

With `COc1ccc(-c2c(-c3ccc(OC)cc3)n(Cc3ccccc3)c3ncn(CCCO)c(=N)c23)cc1`, the IC50 in data set [1] (read-out: IC50) was above 20 µM. The molecule further showed a Papp at 0.5 h in data set [2] (PAMPA, pH 7.4) above 1000 ×10⁻⁶ cm/s.

Take `CCO/C=N/c1c(C#N)c(-c2ccccc2)c(-c2ccccc2)n1Cc1ccccc1`: the IC50 in data set [1] (read-out: IC50) was above 20 µM.

Consider `N=c1c2c(-c3ccccc3)c(-c3ccccc3)n(Cc3ccc(OC(F)(F)F)cc3)c2ncn1CCCO`, for which, in data set [1] (read-out: pIC50 (converted)), the IC50 was 4.37 µM. In data set [2], the permeability is recorded as > 1000 10^-6 cm/s.

As for `OCCCNc1ncnc2c1c(-c1ccccc1)c(-c1ccccc1)n2Cc1ccccc1`, the IC50 in data set [1] (read-out: IC50) is above 20 µM.

Turning to `COc1ccc(-c2c(-c3ccc(OC)cc3)n(Cc3ccccc3)c3ncn([C@H]4CC[C@H](OC)CC4)c(=N)c23)cc1`, in data set [1] (read-out: IC50), the IC50 was above 20 µM. The permeability in data set [2] is on record as > 1000 10^-6 cm/s.

Consider `COc1ccc(Cn2c(-c3ccccc3)c(-c3ccccc3)c3c(=N)n(C4CCOCC4)cnc32)cc1`, for which the IC50 in data set [1] (read-out: pIC50 (converted)) was 0.174 µM.

With `N=c1c2c(-c3ccccc3)c(-c3ccccc3)n(CCc3ccccc3)c2ncn1C[C@@H]1CCCC[C@H]1O` (relative stereo), the IC50 is 2.72 µM in data set [1] (read-out: IC50) and 0.955 µM in data set [1] (read-out: pIC50 (converted)). Moreover, in data set [3], the t1/2 is on record as 4.3 min.

In the case of `O[C@H]1CC[C@H](Nc2ncnc3c2c(-c2ccccc2)c(-c2ccccc2)n3Cc2ccccc2)CC1`, in data set [1] (read-out: IC50), the IC50 is above 20 µM.

For the molecule `CO[C@H]1CC[C@H](n2cnc3c(c(-c4ccccc4)c(-c4ccccc4)n3Cc3ccc(OC(F)(F)F)cc3)c2=N)CC1`, in data set [1] (read-out: pIC50 (converted)), the IC50 is 1.1 µM.

As for `N=c1c2c(-c3ccccc3)c(-c3ccccc3)n(Cc3ccccc3)c2ncn1C1CCN(Cc2ccccc2)CC1`, in data set [1] (read-out: pIC50 (converted)), the IC50 was 5.01 µM. Further, the t1/2 in data set [3] came out at 32.2 min.

For `N=c1c2c(-c3ccccc3)c(-c3ccccc3)n(CC3CCCCC3)c2ncn1[C@H]1CC[C@H](O)CC1`, the IC50 in data set [1] (read-out: pIC50 (converted)) is 2.75 µM.

With `N=c1c2c(-c3ccccc3)c(-c3ccccc3)n(Cc3ccccc3)c2ncn1CCN`, in data set [1] (read-out: IC50), the IC50 is above 20 µM. For the same molecule, the permeability in data set [2] is 164.7 10^-6 cm/s.

By Papp is commonly meant a coefficient for how fast a substance crosses the barrier.
